The results in this text go back to ChEMBL document CHEMBL1147783, “Synthesis and biological activity of novel 4-phenyl-1,8-naphthyridin-2(1H)-on-3-yl ureas: potent acyl-CoA:cholesterol acyltransferase inhibitor with improved aqueous solubility” (Bioorg Med Chem Lett, 2006).

The target of data set [1] is T1, Sterol O-acyltransferase 1 (Rattus norvegicus, UniProt O70536).
T1 sequence (O70536 whole entry): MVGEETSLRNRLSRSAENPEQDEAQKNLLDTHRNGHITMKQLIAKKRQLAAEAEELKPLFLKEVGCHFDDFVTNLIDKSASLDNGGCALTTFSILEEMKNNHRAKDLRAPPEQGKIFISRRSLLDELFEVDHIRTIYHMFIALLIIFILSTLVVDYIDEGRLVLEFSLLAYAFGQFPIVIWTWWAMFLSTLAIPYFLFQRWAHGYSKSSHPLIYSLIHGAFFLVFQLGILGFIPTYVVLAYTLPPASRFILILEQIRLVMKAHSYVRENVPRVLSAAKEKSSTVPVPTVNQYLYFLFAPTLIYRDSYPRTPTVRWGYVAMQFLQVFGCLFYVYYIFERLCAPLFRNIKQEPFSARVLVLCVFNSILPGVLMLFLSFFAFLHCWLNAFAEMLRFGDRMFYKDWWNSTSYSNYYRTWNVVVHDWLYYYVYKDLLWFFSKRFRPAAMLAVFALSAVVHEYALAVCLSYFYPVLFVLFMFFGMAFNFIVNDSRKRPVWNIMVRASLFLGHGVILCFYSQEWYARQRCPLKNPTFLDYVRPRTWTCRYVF
The data set is described as follows: Inhibitory activity against ACAT in rat macrophages.

A short description of data set [2]: Solubility in phosphate buffer at pH 7.4. The class given is physicochemical. An outline of the steps:
(§1)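 Solubility was measured at rt in phosphate buffer (5.53% aq citric acid/1.75% aq Na₂HPO₄) adjusted to pH 2.5, 5.5 or 7.4. Dissolved compound was quantified by HPLC.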

Data set [3] can be described thus: Solubility in phosphate buffer at pH 5.5. The class given is physicochemical. An outline of the steps: as §1
Data set [4] is described as follows: Solubility in phosphate buffer at pH 2.5. The class given is physicochemical. In short, it runs like this:
as §1

A short description of data set [5]: Cmax in mice administered with 30 mg/kg po. The data set is classed as ADME, organism-based. Details: dose 30 mg/kg, route oral. As to conditions: mouse, in vivo.
The nature of data set [6]: Cmax in rabbit administered with 1.0 mg/kg/day for 21 days. The data set is classed as ADME, organism-based, Oryctolagus cuniculus. Details: dose 1 mg/kg/day. As to conditions: in vivo. An outline of the steps:
(§2)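 Rabbits were dosed orally at 1.0 mg/kg/day for 21 days. Blood drug levels gave Cmax and AUC over 0–24 h. Serum total cholesterol was measured under the same regimen and expressed relative to control animals.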

For another data set, the system named is Oryctolagus cuniculus. Put plainly: Decrease in serum total cholesterol in rabbit administered with 1.0 mg/kg/day for 21 days compared to control. The data set is classed as ADME, organism-based. Details: scale not given: the % may be the effect or the level left. The note with it: in vivo, 504 h. An outline of the steps: as §2
Data set [7] can be described thus: AUC in rabbit administered with 1.0 mg/kg/day for 21 days. The class given is ADME, organism-based, Oryctolagus cuniculus. The note with it: plasma. An outline of the steps: as §2

Where only a bound is given, the exact number is not on record here.

A word on the IC50: it is the point on the concentration scale where inhibition reaches its midpoint. One may read the solubility as the concentration that dissolves in the medium under given conditions. In turn, `CCCCn1c(=O)c(NC(=O)Nc2c(C(C)C)cccc2C(C)C)c(-c2cccc(OC)c2)c2cccnc21` showed an IC50 in data set [1] of 11 nM. For the same compound, the solubility in data set [2], in data set [3] and in data set [4] was less than 1 µg/mL in each case.

For the compound `CCCCn1c(=O)c(NC(=O)Nc2c(C(C)C)cc(N)cc2C(C)C)c(-c2cccc(OCCCN3CCCC3)c2)c2cccnc21.Cl.Cl`, in data set [1], the midpoint of inhibition, the IC50, lay at 427 nM. For the same compound, the results for the solubility in data set [2], in data set [3] and in data set [4] were 130 µg/mL, 200 µg/mL and more than 1000 µg/mL, respectively.

`CCCCn1c(=O)c(NC(=O)Nc2c(C(C)C)cc(CN(CC)CC)cc2C(C)C)c(-c2cccc(OC)c2)c2cccnc21.Cl` gave a concentration for half-maximal inhibition (IC50) in data set [1] of 680 nM. In addition, the values for the solubility in data set [2], in data set [3] and in data set [4] were 62 µg/mL, 1000 µg/mL and more than 1000 µg/mL, respectively.

Consider `CCCCn1c(=O)c(NC(=O)Nc2c(C(C)C)cc(N)cc2C(C)C)c(-c2cccc(OCCCN(CC)CC)c2)c2cccnc21.Cl.Cl`, for which, in data set [1], the IC50 was 452 nM. For the same compound, the solubility is 640 µg/mL in data set [2], 690 µg/mL in data set [3] and more than 1000 µg/mL in data set [4].

`CCCCn1c(=O)c(NC(=O)Nc2c(C(C)C)ccc(N)c2C(C)C)c(-c2cccc(OCCCO)c2)c2cccnc21.Cl`: the IC50 in data set [1] came out at 43 nM. For the same compound, the solubility in data set [2] was 17 µg/mL; in data set [3], 19 µg/mL; in data set [4], more than 1000 µg/mL.

The compound `CCCCn1c(=O)c(NC(=O)Nc2c(C(C)C)cc(N)cc2C(C)C)c(-c2cccc(OCCO)c2)c2cccnc21.Cl` returned an IC50 in data set [1] of more than 1000 nM. Also, the solubility in data set [2] was 30 µg/mL; in data set [3], 32 µg/mL; in data set [4] it was more than 1000 µg/mL.

Turning to `CCCCn1c(=O)c(NC(=O)Nc2c(C(C)C)cc(N)cc2C(C)C)c(-c2cccc(OCCCCO)c2)c2cccnc21.Cl`, in data set [1], inhibition was half-maximal at 61 nM (IC50). The results for the solubility in data set [2], in data set [3] and in data set [4] were 5 µg/mL, 7 µg/mL and 680 µg/mL, respectively.

The term Cmax denotes the peak of the concentration-time curve. A word on the AUC: it is concentration integrated over time. Consider `CCCCn1c(=O)c(NC(=O)Nc2c(C(C)C)cc(N)cc2C(C)C)c(-c2cccc(OCCCO)c2)c2cccnc21.Cl`, for which the IC50 in data set [1] is 21 nM. Moreover, the solubility was 10 µg/mL in data set [2], 14 µg/mL in data set [3] and more than 1000 µg/mL in data set [4]. Besides, the Cmax amounted to 21300 ng/mL in data set [5] and 16 ng/mL in data set [6]. In the data set on Oryctolagus cuniculus, this compound had an Activity of 53%. Further, the AUC at 504 h in data set [7] came out at 39.8 ng·h/mL.

In data set [1], `CCCCn1c(=O)c(NC(=O)Nc2c(C(C)C)cc(N)cc2C(C)C)c(-c2cccc(OCCCN3CCCCC3)c2)c2cccnc21.Cl.Cl` gave an IC50 of 540 nM. Also, the solubility in data set [2] is 200 µg/mL; in data set [3], 180 µg/mL; in data set [4] it was more than 1000 µg/mL.

Regarding `CCCCn1c(=O)c(NC(=O)Nc2c(C(C)C)cc(N)cc2C(C)C)c(-c2cccc(OC)c2)c2cccnc21.Cl`, the IC50 in data set [1] was 8.3 nM. Besides, the solubility in data set [2] is less than 1 µg/mL; in data set [3] it was 1 µg/mL; in data set [4], 22 µg/mL.

Take `CCCCn1c(=O)c(NC(=O)Nc2c(C(C)C)ccc(N)c2C(C)C)c(-c2cccc(OC)c2)c2cccnc21.Cl`: the IC50 in data set [1] was found to be 14 nM. The solubility turned out to be 1 µg/mL in data set [2], 1 µg/mL in data set [3] and 700 µg/mL in data set [4].

Compound `CCCCn1c(=O)c(NC(=O)Nc2c(C(C)C)ccnc2C(C)C)c(-c2cccc(OC)c2)c2cccnc21.Cl` came in with an IC50 in data set [1] of 5.4 nM. The solubility in data set [2] was 5 µg/mL; in data set [3], 19 µg/mL; in data set [4] it was more than 1000 µg/mL.

`CCCCn1c(=O)c(NC(=O)Nc2c(C(C)C)cc(CN)cc2C(C)C)c(-c2cccc(OC)c2)c2cccnc21.Cl` gave an IC50 in data set [1] of 382 nM. Also, the results for the solubility in data set [2], in data set [3] and in data set [4] were 36 µg/mL, 23 µg/mL and 220 µg/mL, respectively.
